# Several values for one entry are separate records, joined by “and”; a condition that tells them apart may be missing. Equal values may be shown once.
# Tested on: Fibroblast
# Test: Multiplex assay against human fibroblast
# Format: toxicity, cell-based
# Details: number of replicates 2
# How it was run: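 Four dyes were applied at seeding to live cells: Hoechst33342, BioTracker Green Microtubule Cytoskeleton Dye, MitoTracker Red and Annexin V Alexa Fluor 680. Imaging after compound addition used a CQ1 microscope at 37°C and 5% CO2. CellPathfinder machine-learning gating then sorted cells into Hoechst high-intensity objects or normal cells, normal cells into healthy, pyknosed or fragmented nuclei, and pyknosed cells into mitotic or apoptotic, with tubulin, mitochondrial-mass and membrane-permeability phenotypes given as per cents of healthy-nucleus cells.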
# [1] = 12 h, 1 µM, compound concentration 1 uM
# [2] = 12 h, 10 µM, compound concentration 10 uM
# [3] = 24 h, 1 µM, compound concentration 1 uM
# [4] = 24 h, 10 µM, compound concentration 10 uM
# [5] = 48 h, 1 µM, compound concentration 1 uM
# [6] = 48 h, 10 µM, compound concentration 10 uM
structure (smiles),measurement,setting,value
CC(C)S(=O)(=O)c1ccccc1Nc1nc(N[C@@H]2CCCN(CCCCCCCNC(=O)COc3cccc4c3C(=O)N(C3CCC(=O)NC3=O)C4=O)C2)ncc1Cl (some centres not stated),Population Apoptotic (%),[1],55% and 64%
same,Population Fragmented Nuclei (%),[1],12% and 11%
same,Population Healthy Nuclei (%),[1],50%
same,Population Hoechst High Intensity Objects (%),[1],0%
same,Population Membrane Permeable-Phenotype (%),[1],15% and 11%
same,Population Mitochondria Different-Phenotype (%),[1],4% and 2%
same,Population Mitotic Cells (%),[1],44% and 35%
same,Population Normal (%),[1],100%
same,Population Pyknosed Nuclei (%),[1],37% and 38%
same,Population Tubulin-Different-Phenotype (%),[1],40% and 37%
same,Total Cell Count,[1],181 and 196
same,Population Apoptotic (%),[2],65% and 48%
same,Population Fragmented Nuclei (%),[2],12% and 16%
same,Population Healthy Nuclei (%),[2],42% and 33%
same,Population Hoechst High Intensity Objects (%),[2],0% and 1%
same,Population Membrane Permeable-Phenotype (%),[2],56% and 36%
same,Population Mitochondria Different-Phenotype (%),[2],22% and 30%
same,Population Mitotic Cells (%),[2],34% and 52%
same,Population Normal (%),[2],99% and 98%
same,Population Pyknosed Nuclei (%),[2],44% and 49%
same,Population Tubulin-Different-Phenotype (%),[2],72% and 32%
same,Total Cell Count,[2],231 and 205
same,Population Apoptotic (%),[3],68% and 83%
same,Population Fragmented Nuclei (%),[3],10%
same,Population Healthy Nuclei (%),[3],51%
same,Population Hoechst High Intensity Objects (%),[3],0%
same,Population Membrane Permeable-Phenotype (%),[3],7% and 4%
same,Population Mitochondria Different-Phenotype (%),[3],9% and 4%
same,Population Mitotic Cells (%),[3],31% and 16%
same,Population Normal (%),[3],99% and 100%
same,Population Pyknosed Nuclei (%),[3],37%
same,Population Tubulin-Different-Phenotype (%),[3],27% and 15%
same,Total Cell Count,[3],171 and 175
same,Population Apoptotic (%),[4],74% and 79%
same,Population Fragmented Nuclei (%),[4],13% and 14%
same,Population Healthy Nuclei (%),[4],32% and 33%
same,Population Hoechst High Intensity Objects (%),[4],1%
same,Population Membrane Permeable-Phenotype (%),[4],32% and 19%
same,Population Mitochondria Different-Phenotype (%),[4],36% and 39%
same,Population Mitotic Cells (%),[4],26% and 20%
same,Population Normal (%),[4],98%
same,Population Pyknosed Nuclei (%),[4],53% and 51%
same,Population Tubulin-Different-Phenotype (%),[4],68% and 75%
same,Total Cell Count,[4],188 and 232
same,Population Apoptotic (%),[5],63% and 73%
same,Population Fragmented Nuclei (%),[5],15% and 12%
same,Population Healthy Nuclei (%),[5],44% and 43%
same,Population Hoechst High Intensity Objects (%),[5],0%
same,Population Membrane Permeable-Phenotype (%),[5],18% and 9%
same,Population Mitochondria Different-Phenotype (%),[5],5% and 8%
same,Population Mitotic Cells (%),[5],36% and 26%
same,Population Normal (%),[5],99% and 100%
same,Population Pyknosed Nuclei (%),[5],40% and 43%
same,Population Tubulin-Different-Phenotype (%),[5],31% and 36%
same,Total Cell Count,[5],173 and 163
same,Population Apoptotic (%),[6],79% and 83%
same,Population Fragmented Nuclei (%),[6],17% and 13%
same,Population Healthy Nuclei (%),[6],36% and 32%
same,Population Hoechst High Intensity Objects (%),[6],2% and 0%
same,Population Membrane Permeable-Phenotype (%),[6],36% and 34%
same,Population Mitochondria Different-Phenotype (%),[6],14% and 22%
same,Population Mitotic Cells (%),[6],20% and 16%
same,Population Normal (%),[6],97% and 99%
same,Population Pyknosed Nuclei (%),[6],46% and 53%
same,Population Tubulin-Different-Phenotype (%),[6],73% and 60%
same,Total Cell Count,[6],196 and 232
CSc1cc2c(cc1C(F)(F)F)N(C(=O)Nc1cccnc1)CC2,Population Apoptotic (%),[1],50% and 34%
same,Population Fragmented Nuclei (%),[1],9% and 17%
same,Population Healthy Nuclei (%),[1],75% and 64%
same,Population Hoechst High Intensity Objects (%),[1],0%
same,Population Membrane Permeable-Phenotype (%),[1],6% and 2%
same,Population Mitochondria Different-Phenotype (%),[1],0% and 2%
same,Population Mitotic Cells (%),[1],50% and 65%
same,Population Normal (%),[1],100%
same,Population Pyknosed Nuclei (%),[1],15% and 17%
same,Population Tubulin-Different-Phenotype (%),[1],5% and 10%
same,Total Cell Count,[1],144 and 180
same,Population Apoptotic (%),[2],22% and 26%
same,Population Fragmented Nuclei (%),[2],4% and 13%
same,Population Healthy Nuclei (%),[2],84% and 71%
same,Population Hoechst High Intensity Objects (%),[2],0%
same,Population Membrane Permeable-Phenotype (%),[2],2% and 5%
same,Population Mitochondria Different-Phenotype (%),[2],0%
same,Population Mitotic Cells (%),[2],77% and 73%
same,Population Normal (%),[2],100%
same,Population Pyknosed Nuclei (%),[2],11% and 15%
same,Population Tubulin-Different-Phenotype (%),[2],8% and 2%
same,Total Cell Count,[2],162 and 152
same,Population Apoptotic (%),[3],42% and 51%
same,Population Fragmented Nuclei (%),[3],5% and 14%
same,Population Healthy Nuclei (%),[3],80% and 65%
same,Population Hoechst High Intensity Objects (%),[3],0%
same,Population Membrane Permeable-Phenotype (%),[3],1% and 4%
same,Population Mitochondria Different-Phenotype (%),[3],0%
same,Population Mitotic Cells (%),[3],57% and 48%
same,Population Normal (%),[3],100% and 99%
same,Population Pyknosed Nuclei (%),[3],13% and 20%
same,Population Tubulin-Different-Phenotype (%),[3],9% and 11%
same,Total Cell Count,[3],142 and 185
same,Population Apoptotic (%),[4],20% and 33%
same,Population Fragmented Nuclei (%),[4],9% and 15%
same,Population Healthy Nuclei (%),[4],81% and 73%
same,Population Hoechst High Intensity Objects (%),[4],0%
same,Population Membrane Permeable-Phenotype (%),[4],4% and 3%
same,Population Mitochondria Different-Phenotype (%),[4],0%
same,Population Mitotic Cells (%),[4],80% and 66%
same,Population Normal (%),[4],100%
same,Population Pyknosed Nuclei (%),[4],8% and 11%
same,Population Tubulin-Different-Phenotype (%),[4],9% and 3%
same,Total Cell Count,[4],173 and 156
same,Population Apoptotic (%),[5],55% and 70%
same,Population Fragmented Nuclei (%),[5],14% and 16%
same,Population Healthy Nuclei (%),[5],73% and 70%
same,Population Hoechst High Intensity Objects (%),[5],0%
same,Population Membrane Permeable-Phenotype (%),[5],5% and 8%
same,Population Mitochondria Different-Phenotype (%),[5],0%
same,Population Mitotic Cells (%),[5],44% and 29%
same,Population Normal (%),[5],99% and 100%
same,Population Pyknosed Nuclei (%),[5],11% and 12%
same,Population Tubulin-Different-Phenotype (%),[5],4% and 7%
same,Total Cell Count,[5],158 and 187
same,Population Apoptotic (%),[6],54% and 46%
same,Population Fragmented Nuclei (%),[6],7% and 14%
same,Population Healthy Nuclei (%),[6],86% and 76%
same,Population Hoechst High Intensity Objects (%),[6],0%
same,Population Membrane Permeable-Phenotype (%),[6],3% and 2%
same,Population Mitochondria Different-Phenotype (%),[6],0%
same,Population Mitotic Cells (%),[6],45% and 53%
same,Population Normal (%),[6],100%
same,Population Pyknosed Nuclei (%),[6],5% and 9%
same,Population Tubulin-Different-Phenotype (%),[6],4% and 3%
same,Total Cell Count,[6],188 and 164
